Reference: ChEMBL document CHEMBL1134602, “A new class of symmetric bisbenzimidazole-based DNA minor groove-binding agents showing antitumor activity” (J Med Chem, 2001)

What was measured:
A2780cisR = assay: Antitumor activity of compound for 96-h exposure in A2780cisR (acquired resistance to cisplatin) human ovarian cell line; type: functional, cell-based
Outline: (§1)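 Cells grown as monolayers in DMEM with 10% fetal bovine serum, 2 mM glutamine and 0.5 µg/mL hydrocortisone, in 6% CO2. Seeded at 3000-5000/well and attached overnight. Serial drug dilutions (compound dissolved in 10% DMSO) added to quadruplicate wells, 96 h. Fixed with TCA, stained with SRB, absorbance read at 540 nm. IC50 is the concentration giving 50% of control absorbance. Resistance factor is resistant-subline IC50 divided by parent IC50.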

CH1 [1] = assay: Antitumor activity of compound for 96-h exposure in CH1 human ovarian cell line; type: functional, cell-based; conditions: CH1, 96 h; outline: as §1
SK-OV-3 [2] = assay: Antitumor activity of compound for 96-h exposure in SKOV-3 human ovarian cell line; type: functional, cell-based; conditions: SK-OV-3, 96 h; outline: as §1
Mus musculus [3] = assay: Activity was determined in ip human tumor xenograft (hallow fiber) assays in adult female nude mice; type: functional
Mus musculus [4] = assay: Activity was determined in sc human tumor xenograft (hallow fiber) assays, adult female nude mice; type: functional
Mus musculus [5] = species: Mus musculus; assay: Total score was determined, adult female nude mice; type: functional
A2780 = assay: Antitumor activity of compound for 96-h exposure in A2780 human ovarian cell line; type: functional, cell-based; conditions: A2780, 96 h; outline: as §1
CH1 [6] = assay: In vivo antitumor activity was determined after a dose of 4 mg/kg (ip) using hollow fiber assay with (ip)implanted CH1 cells; type: functional, Homo sapiens
Outline: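 CH1 cells trypsinized, seeded at 1 × 10^7 cells/mL into 2-cm PVDF fibers, heat-sealed and incubated 3 days. Fibers then implanted ip in nude mice. Next day a single 4 mg/kg ip dose given, or vehicle (10% DMSO/90% arachis oil). Fibers retrieved six days later; viable cells measured by MTT absorbance at 540 nm and expressed as % treated/control.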

OVCAR-3 = assay: In vivo antitumor activity was determined after a dose of 4.5 mg/kg (ip) using hollow fiber assay against OVCAR-3 human ovarian carcinoma cells (ip-implanted fibers); type: functional
SK-OV-3 [7] = assay: Growth inhibitory activity of compound for 2-h exposure in SKOV-3 cell line; type: functional, cell-based; conditions: Homo sapiens, SK-OV-3, 2 h
Outline: (§2)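 SKOV-3 monolayers treated with serially diluted drug in quadruplicate wells. Drug aspirated after 2, 6 or 24 h and replaced with fresh medium for the rest of a 96-h period. Growth measured by TCA fixation, SRB staining and absorbance at 540 nm. IC50 is the concentration halving mean absorbance relative to untreated controls.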

SK-OV-3 [8] = assay: Growth inhibitory activity of compound for 24-h exposure in SKOV-3 cell line; type: functional, cell-based; conditions: Homo sapiens, SK-OV-3, 24 h; outline: as §2
SK-OV-3 [9] = assay: Growth inhibitory activity of compound for 6-h exposure in SKOV-3 cell line; type: functional, cell-based; conditions: Homo sapiens, SK-OV-3, 6 h; outline: as §2
SK-OV-3 [10] = assay: Growth inhibitory activity of compound for 96-h exposure in SKOV-3 cell line; type: functional, cell-based; conditions: Homo sapiens, SK-OV-3, 96 h; outline: as §1
[11] = Resistance factor was determined using the ratio of resistance of resistant cell line and its parent cell line

Row | Compound | IC50 (A2780cisR) [µM] | IC50 (CH1 [1]) [µM] | IC50 (SK-OV-3 [2]) [µM] | IC50 (A2780) [µM] | IC50 (SK-OV-3 [7]) [µM] | IC50 (SK-OV-3 [8]) [µM] | IC50 (SK-OV-3 [9]) [µM] | IC50 (SK-OV-3 [10]) [µM] | Ip score (Mus musculus [3]) | Subcut score (Mus musculus [4]) | Total score (Mus musculus [5]) | T/C (CH1 [6]) | T/C (OVCAR-3) | RF [11]
1 | CN(C)CCCOc1ccc(-c2nc3cc(-c4ccc5nc(-c6ccc(OCCCN(C)C)cc6)[nH]c5c4)ccc3[nH]2)cc1 | 0.115 | 0.24 | 0.375 | 0.235 | 0.33 | 0.115 | 0.105 | 0.1 | 12 | 4 | 16 | 0.79 | 0.56 | 5.8
2 | COc1cccc2c1C(=O)c1c(O)c3c(c(O)c1C2=O)C[C@@](O)(C(=O)CO)C[C@@H]3O[C@H]1C[C@H](N)[C@H](O)[C@H](C)O1 [DOXORUBICIN] |  |  |  |  |  |  |  |  |  |  |  |  |  | 90
3 | CN1CCN(c2ccc3[nH]c(-c4ccc5[nH]c(-c6ccc(O)cc6)nc5c4)nc3c2)CC1 [HOECHST 33258] | 9.5 | 26.5 | > 100 | 12 |  |  |  |  |  |  |  |  |  | 

Further lines, with some results ahead:

Row | IC50 (A2780cisR) [µM] | IC50 (CH1 [1]) [µM] | IC50 (SK-OV-3 [2]) [µM] | IC50 (A2780) [µM] | IC50 (SK-OV-3 [7]) [µM] | IC50 (SK-OV-3 [8]) [µM] | IC50 (SK-OV-3 [9]) [µM] | IC50 (SK-OV-3 [10]) [µM] | Compound | Ip score (Mus musculus [3]) | Subcut score (Mus musculus [4]) | Total score (Mus musculus [5]) | T/C (CH1 [6]) | T/C (OVCAR-3) | RF [11]
4 | 5.1 | 3.8 | 16.5 | 13.5 |  |  |  |  | COc1ccc(-c2nc3cc(-c4ccc5[nH]c(-c6ccc(OC)cc6)nc5c4)ccc3[nH]2)cc1 | 8 | 0 | 8 |  |  | 
5 | 2.7 | 1.05 | 16 | 4.3 |  |  |  |  | Oc1ccc(-c2nc3ccc(-c4ccc5nc(-c6ccc(O)cc6)[nH]c5c4)cc3[nH]2)cc1 | 10 | 0 | 10 |  |  | 
